Columns and labels:
[1] = test system: diabetic NSG RIP-DTR mice engrafted with human islets; assay type: in vivo, mouse; conditions: Donor 5 study; low dose 50 µg/kg sc twice daily
[2] = test system: diabetic NSG RIP-DTR mice engrafted with human islets; test: Body weight of human islet-engrafted mice; assay type: in vivo, mouse; conditions: 50, 150, 500 µg/kg sc twice daily
Outline: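 Male NSG RIP-DTR mice, 8–12 weeks old, made diabetic by diphtheria toxin ablation of mouse beta cells and engrafted with a marginal mass of human islets from a single donor. Randomized into four groups: vehicle or test compound at 50, 150 or 500 µg/kg/injection, given sc twice daily until removal of the graft-bearing kidney at ~4 weeks post-transplant. Body weights followed over the study.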

[3] = test system: human islets engrafted in NSG RIP-DTR mice; test: Plasma human insulin; assay type: in vivo, mouse; conditions: 2 weeks post-transplant
[4] = test system: diabetic NSG RIP-DTR mice engrafted with human islets; test: Glucose tolerance test; assay type: in vivo, mouse; conditions: for GTT vs controls: Donor 3 study
Outline: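 Human islet-engrafted diabetic NSG RIP-DTR mice on twice-daily sc vehicle or test compound were fasted 5–6 hours. Glucose (2.0 g/kg body weight) was injected ip, and blood glucose was measured afterwards.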

[5] = test system: human beta cells in islet grafts; test: TUNEL assay of human beta-cell apoptosis in recovered islet grafts; assay type: in vivo
Outline: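 Recovered human islet grafts were taken on days 29, 32 and 21 for the Donor 3, 4 and 5 studies, at the end of twice-daily sc dosing. Sections were co-stained for insulin and TUNEL-labelled following the kit instructions. Cells were visualized by fluorescence microscopy and counted, and results expressed as percent TUNEL-positive beta cells.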

[6] = test system: human beta and alpha cells in islet grafts; test: Total beta- and alpha-cell counts in human islet grafts; assay type: in vivo; conditions: Donor 5 study
Outline: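 After twice-daily sc dosing, the graft-bearing kidney was removed. For the Donor 5 study, grafts were recovered on day 21. Whole-section images were taken from the outer graft edge with a motorized-stage fluorescence microscope and stitched, and total insulin+ and glucagon+ cells were counted.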

[7] = test system: INS-1 rat pancreatic beta-cell line; conditions: in vitro; cited from earlier work
[8] = test system: patients with T2D; conditions: cited from earlier work
[9] = high dose 500 µg/kg sc twice daily
[10] = low dose 50 µg/kg sc twice daily, n=3 or 4
[11] = medium dose 150 µg/kg sc twice daily

Q: Which blood glucose [1] does the source give for lixisenatide here?
A: The blood glucose was ~ 400 mg/dL.

Q: What about the “body weight change between transplant and nephrectomy” value ([2]; Donor 1 study) of the same substance?
A: Its value is “all mice lost significant weight between the time of transplant and nephrectomy, except the medium-dose group”.

Q: And the “body weight change between transplant and nephrectomy” value ([2]; Donor 3 and 4 studies)?
A: Its value is “no significant change in body weight”.

Q: What about the “stimulation index (ratio of stimulated to fasting human insulin) vs control” value ([3]; high dose 500 µg/kg, Donor 3 and 4 studies) of the same substance?
A: The value was “significantly increased compared to controls”.

Q: What about the “stimulation index (ratio of stimulated to fasting human insulin) vs control” value ([3]; medium dose 150 µg/kg, Donor 1, 3 and 4 studies) of the same substance?
A: Its value is “significantly increased compared to controls”.

Q: What about the GTT vs controls ([4]; high dose 500 µg/kg (P<0.05)) of the same substance?
A: Its GTT vs controls is “significant differences from controls”.

Q: And the GTT vs controls ([4]; medium dose 150 µg/kg (P<0.01))?
A: The GTT vs controls was “significant differences from controls”.

Q: And the “GTT vs control group” value ([4]; Donor 4 study, low dose 50 µg/kg (P<0.05))?
A: Its value is “significant differences from the control group”.

Q: What about the “average percent beta-cell apoptosis at the end of each study” value ([5]; TUNEL-positive beta cells, control and lixisenatide groups, Donors 3, 4, 5) of the same substance?
A: The value was < 1%.

Q: What about the “beta-cell apoptosis (TUNEL) vs control” value ([5]; grafts recovered days 29, 32, 21 (Donors 3, 4, 5), all dose groups) of the same substance?
A: The value was “no significant differences in beta-cell apoptosis”.

Q: What about the “numbers of alpha cells in islet graft relative to control group” value [6, 9] of the same substance?
A: The value was “approximately threefold higher”.

Q: And the “numbers of beta cells in islet graft relative to control group” value [6, 9]?
A: The value was “approximately threefold higher”.

Q: And the “alpha-cell counts in islet graft relative to control group” value [6, 10]?
A: Its value is “approximately twofold higher”.

Q: What about the “beta-cell counts in islet graft relative to control group” value [6, 10] of the same substance?
A: Its value is “approximately twofold higher”.

Q: And the “numbers of alpha cells in islet graft relative to control group” value [6, 11]?
A: Its value is “approximately threefold higher”.

Q: And the “numbers of beta cells in islet graft relative to control group” value [6, 11]?
A: Its value is “approximately threefold higher”.

Q: And the “lipid- and cytokine-induced apoptosis” value [7]?
A: Its value is “protect against lipid- and cytokine-induced apoptosis”.

Q: What about the “reduction in postprandial plasma glucose vs placebo” value ([8]; T2D patients insufficiently controlled on metformin) of the same substance?
A: Its value is “significantly greater reduction in postprandial plasma glucose”.

Q: What about the “glycemic control (postprandial and fasting glucose levels)” value ([8]; patients with T2D, once-daily administration) of the same substance?
A: Its value is “improved glycemic control by decreasing both postprandial and fasting glucose levels”.
